A value given as a limit tells only on which side of the number the result lay.

This note sets out measurements from ChEMBL document CHEMBL4651341, “The discovery of a novel series of compounds with single-dose efficacy against juvenile and adult Schistosoma species” (PLoS Negl Trop Dis, 2021).

The experiment deals with Schistosoma mansoni. Description: Concentration required to kill 50% of 21 day old worms 5 days after drug treatment. In kind it is functional, organism-based. The note with it: Puerto Rican, 120 h. The gist of the method:
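Juvenile S. mansoni (Puerto Rican strain) were perfused from CD1 mice 3 weeks post-infection and washed. They were cultured 6–8 per well in 200 µL DMEM with 2 mM glutamine, penicillin/streptomycin and 10% FCS at 37 °C, 5% CO2. Viability of individual worms was scored on day 5 after dosing (120 h).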

As usually defined, the EC50 is the concentration that produces a half-maximal response. High values mean weaker potency, low ones greater potency. Turning to `CC(C)Oc1cccc(-c2cn3c(-c4cccc(CO)c4)cnc3cn2)c1`, the EC50 was > 25 µM. In the case of `Cn1cc(-c2cn3c(-c4ccc(O)cc4)cnc3cn2)cn1` it was > 25 µM; in that of `COc1ccc(-c2nnc3ccc(-c4cccc(F)c4)cn23)cc1OC`, > 25 µM. In the case of `COc1ccc(-c2cnc3cnc(-c4cccc(F)c4)cn23)cc1` it was > 25 µM; in that of `COc1ccc(-c2cnc3cnc(-c4ccc(OC)nc4)cn23)cc1`, > 25 µM; in that of `CC(C)Oc1cccc(-c2cn3c(-c4ccc(F)cc4)cnc3cn2)c1`, > 25 µM.

Consider `OCCn1cc(-c2cn3c(-c4ccc(O)cc4)cnc3cn2)cn1`, for which the EC50 is > 25 µM.

`CC(=O)Nc1cccc(-c2cn3c(-c4ccc(O)cc4)cnc3cn2)c1`: the EC50 was > 25 µM. In the case of `COCc1cccc(-c2nnc3ccc(-c4cccc(OC(C)C)c4)cn23)c1` it was > 25 µM; in that of `COc1ccc(-c2nnc3ccc(-c4cccc(OC(C)C)c4)cn23)c(OC)c1`, > 25 µM; in that of `Cn1ccc(-c2cn3c(-c4ccc(O)cc4)cnc3cn2)n1`, > 25 µM.

As for `COc1cc(-c2cnc3cnc(-c4cccc(OC(C)C)c4)cn23)ccn1`, the EC50 was > 25 µM. As for `CS(=O)(=O)Nc1cccc(-c2cn3c(-c4ccc(O)cc4)cnc3cn2)c1`, the EC50 was > 25 µM.

In the case of `CC(C)Oc1cccc(-c2ccc3nnc(-c4ccc5c(c4)CCO5)n3c2)c1`, the EC50 is > 25 µM. With `COc1ccc(-c2cnc3cnc(-c4cnn(CCN5CCOCC5)c4)cn23)c(C)c1`, the EC50 is > 25 µM.

For the molecule `CNC(=O)c1cccc(-c2cn3c(-c4ccc(OC)cc4)cnc3cn2)c1`, the EC50 is > 25 µM. In the case of `COc1ccc(-c2nnc3ccc(-c4cccc(Cl)c4)cn23)cc1OC` it was > 25 µM. The result for `COc1ccc(-c2cnc3cnc(-c4ccnc(C(F)(F)F)c4)cn23)cc1` reads > 25 µM; that for `CC(C)Oc1cccc(-c2cn3c(-c4cncnc4)cnc3cn2)c1`, > 25 µM; that for `COc1cc(-c2nnc3ccc(-c4cccc(OC(C)C)c4)cn23)ccn1`, > 25 µM. On to `Cc1ccc(-c2cnc3cnc(-c4cccc(OC(C)C)c4)cn23)cn1`, for which the EC50 was > 25 µM.

In the case of `CC(C)Oc1cccc(-c2cn3c(-c4ccc5cn[nH]c5c4)cnc3cn2)c1`, the EC50 is > 25 µM. In the case of `COc1ccc(-c2cnc3cnc(-c4ccc5c(c4)OCCO5)cn23)cc1`, the concentration giving a half-maximal response (EC50) was > 25 µM. In the case of `COc1ccc(-c2cnc3cnc(-c4cccc(S(=O)(=O)N5CCOCC5)c4)cn23)cc1` it was > 25 µM.

Molecule `Cn1ncc2c(-c3cn4c(-c5ccc(O)cc5)cnc4cn3)cccc21` displayed an EC50 of 19 µM. In other words, the double-digit micromolar range. In the case of `Cn1cncc1-c1cn2c(-c3ccc(O)cc3)cnc2cn1` it was > 25 µM. In the case of `COc1ccc(-c2cnc3cnc(-c4cccc(OC(C)C)c4)cn23)cn1` it was 24.2 µM; in that of `Cn1cccc(-c2cn3c(-c4ccc(O)cc4)cnc3cn2)c1=O`, > 25 µM. In the case of `COc1cccc(-c2cnc3cnc(-c4cccc(OC(C)C)c4)cn23)c1` it was 24.8 µM; in that of `COc1cccc(-c2nnc3ccc(-c4cccc(C(C)C)c4)cn23)n1`, 12.4 µM. With `CC(C)Oc1cccc(-c2cn3c(-c4cn[nH]c4)cnc3cn2)c1`, the EC50 was > 25 µM. In the case of `CCOc1cccc(-c2cn3c(-c4ccc(O)cc4)cnc3cn2)c1F` it was 15.6 µM. In the case of `COc1ccc(-c2nnc3ccc(-c4cnc5[nH]ncc5c4)cn23)cc1OC` it was > 25 µM. The result for `CC(C)Oc1cccc(-c2cn3c(-c4ccnn4C)cnc3cn2)c1` reads > 25 µM. As to `Cn1ncc2cc(-c3cn4c(-c5ccc(O)cc5)cnc4cn3)ccc21`, the EC50 worked out at 21.4 µM.

`COc1cccc(-c2cn3c(-c4ccc(O)cc4)cnc3cn2)n1`: the EC50 was > 25 µM. In the case of `Cn1nc(C(F)(F)F)cc1-c1cn2c(-c3ccc(O)cc3)cnc2cn1` it was > 25 µM. The result for `CC(C)c1cccc(-c2ccc3nnc(-c4ccc(N)cc4)n3c2)c1` reads > 25 µM; that for `COc1cccc(OC)c1-c1nnc2ccc(-c3cccc(OC(C)C)c3)cn12`, > 25 µM. `CC(C)c1cccc(-c2ccc3nnc(-c4ccc(S(N)(=O)=O)cc4)n3c2)c1`: the EC50 is > 25 µM. In the case of `Cn1cc(-c2cn3c(-c4ccc(O)cc4)cnc3cn2)ccc1=O` it was > 25 µM; in that of `CC(C)c1cccc(-c2ccc3nnc(-c4ccc5cn[nH]c5c4)n3c2)c1`, > 25 µM; in that of `CC(C)Cn1cc(-c2cn3c(-c4ccc(O)cc4)cnc3cn2)cn1`, > 25 µM. In the case of `CC(C)Oc1cccc(-c2ccc3nnc(-c4ccc5c(c4)ncn5C)n3c2)c1` it was 25 µM. For the molecule `NC(=O)c1cccc(-c2cn3c(-c4ccc(O)cc4)cnc3cn2)c1`, the EC50 is > 25 µM. In the case of `CC(=O)c1ccc(F)c(-c2cn3c(-c4ccc(O)cc4)cnc3cn2)c1` it was > 25 µM. In the case of `NC(=O)Cc1cccc(-c2cn3c(-c4ccc(O)cc4)cnc3cn2)c1` it was > 25 µM; in that of `CN(C)C(=O)c1ccc(-c2cn3c(-c4ccc(O)cc4)cnc3cn2)cc1`, > 25 µM.

In the case of `CC(C)c1cccc(-c2ccc3nnc(-c4cccc(CO)c4)n3c2)c1`, the EC50 was > 25 µM. The result for `CC(C)Oc1cccc(-c2cn3c(-c4ccc(CN)cc4)cnc3cn2)c1` reads 24.2 µM. In the case of `CC(=O)c1cccc(-c2cn3c(-c4ccc(O)cc4)cnc3cn2)c1` it was > 25 µM; in that of `COc1ccc(-c2nnc3ccc(-c4cccc(OC(C)C)c4)cn23)cc1`, > 25 µM; in that of `Cn1ncc2cccc(-c3cn4c(-c5ccc(O)cc5)cnc4cn3)c21`, > 25 µM. In the case of `COc1ccc(-c2cnc3cnc(-c4cccc(CN)c4)cn23)cc1` it was > 25 µM; in that of `CC(C)Oc1cccc(-c2cn3c(-c4cccc(C#N)c4)cnc3cn2)c1`, > 25 µM. For `COc1ccc(-c2cnc3cnc(-c4cccc(CO)c4)cn23)cc1`, the EC50 was > 25 µM.

Consider `CC(C)c1cccc(-c2ccc3nnc(-c4ccc5[nH]ncc5c4)n3c2)c1`, for which the EC50 is > 25 µM. In the case of `CC(C)Oc1cccc(-c2ccc3nnc(-c4cccc(C#N)c4)n3c2)c1` it was > 25 µM; in that of `COc1ncc(-c2cnc3cnc(-c4cccc(OC(C)C)c4)cn23)cn1`, > 25 µM; in that of `Oc1ccc(-c2cnc3cnc(-c4ccc5[nH]ncc5c4)cn23)cc1`, > 25 µM.

Turning to `CC(C)Oc1cccc(-c2cn3c(-c4cnn(C)c4)cnc3cn2)c1`, the EC50 was > 25 µM. Molecule `COc1ccc(C(C)C)cc1-c1cn2c(-c3ccc(O)cc3)cnc2cn1` showed an EC50 of 6.06 µM. In the case of `Cn1nccc1-c1cn2c(-c3ccc(O)cc3)cnc2cn1` it was > 25 µM; in that of `CC(=O)c1cccc(-c2cn3c(-c4ccc(O)cc4)cnc3cn2)c1F`, > 25 µM.

For `COc1ccc(-c2nnc3ccc(-c4cccc(OC(C)C)c4)cn23)cc1OC`, the EC50 was > 25 µM. In the case of `CC(C)c1cccc(-c2ccc3nnc(-c4ccccn4)n3c2)c1` it was 14 µM; in that of `COc1cc(-c2cn3c(-c4ccc(O)cc4)cnc3cn2)ccn1`, > 25 µM; in that of `COc1cccc(-c2cn3c(-c4ccc(OC)c(F)c4)cnc3cn2)c1`, 24.2 µM. In the case of `CC(C)Oc1cccc(-c2cn3c(-c4ccc(N)cc4)cnc3cn2)c1` it was 21.3 µM. In the case of `CN(C)Cc1cccc(-c2cn3c(-c4ccc(O)cc4)cnc3cn2)c1` it was 24.6 µM; in that of `CC(C)Oc1cccc(-c2ccc3nnc(-c4ccc(F)cc4)n3c2)c1`, > 25 µM. With `Cc1n[nH]c(C)c1-c1cn2c(-c3ccc(O)cc3)cnc2cn1`, the EC50 is > 25 µM.

As to `Cc1c(-c2cn3c(-c4ccc(O)cc4)cnc3cn2)cnn1C`, the EC50 is > 25 µM.

With `CC(C)c1ccccc1-c1cn2c(-c3ccc(O)cc3)cnc2cn1`, it took 16.6 µM to reach a half-maximal effect (EC50). Regarding `COc1cccc(-c2nnc3ccc(-c4cccc(OC(C)C)c4)cn23)n1`, a half-maximal response (EC50) required 12.7 µM.

Consider `CC(C)Oc1cccc(-c2ccc3nnc(-c4ccc([S@+](C)[O-])cc4)n3c2)c1`, for which the EC50 was > 25 µM. The result for `CN(C)C(=O)c1cccc(-c2cn3c(-c4ccc(O)cc4)cnc3cn2)c1` reads > 25 µM. The result for `COc1cccc(-c2cn3c(-c4ccc5c(c4)CCO5)cnc3cn2)c1` reads > 25 µM; that for `COc1ccc(-c2nnc3ccc(-c4cccc(C(C)C)c4)cn23)c(OC)c1`, 23.7 µM; that for `COc1ccc(-c2cnc3cnc(-c4ccnc(OC)c4)cn23)cc1`, > 25 µM. `CCCOc1cc(-c2cn3c(-c4ccc(O)cc4)cnc3cn2)ccc1OC`: the EC50 was found to be 25 µM. This counts as double-digit micromolar.

In turn, `CC(C)Oc1cccc(-c2cn3c(-c4ccc(CO)cc4)cnc3cn2)c1` showed an EC50 of 25 µM. For the molecule `CC(C)Oc1cccc(-c2cn3c(-c4ccc(S(N)(=O)=O)cc4)cnc3cn2)c1`, the EC50 came to 25 µM. This lies in the double-digit micromolar range. The result for `COc1ccc(-c2nnc3ccc(-c4ccc(O)cc4)cn23)cc1OC` reads > 25 µM. The result for `COc1ccc(-c2cnc3cnc(-c4cccc(C#N)c4)cn23)cc1` reads > 25 µM; that for `CC(C)c1cccc(-c2ccc3nnc(-c4ccc(CO)cc4)n3c2)c1`, > 25 µM; that for `COc1ccc(-c2cnc3cnc(-c4ccccn4)cn23)cc1`, > 25 µM.

For `COc1cc(-c2nnc3ccc(-c4cccc(C(C)C)c4)cn23)ccn1`, the EC50 was > 25 µM. In the case of `Oc1ccc(-c2cnc3cnc(C4=CCOCC4)cn23)cc1` it was > 25 µM; in that of `OCCc1cccc(-c2cn3c(-c4ccc(O)cc4)cnc3cn2)c1`, > 25 µM. The result for `CN(C)S(=O)(=O)c1cccc(-c2cn3c(-c4ccc(O)cc4)cnc3cn2)c1` reads > 25 µM; that for `CS(=O)(=O)c1cncc(-c2cn3c(-c4ccc(O)cc4)cnc3cn2)c1`, > 25 µM; that for `COc1cccc(-c2cnc3cnc(-c4cccc(OC(C)C)c4)cn23)n1`, > 25 µM. Regarding `CCOc1cccc(-c2ccc3nnc(-c4ccc(OC)c(OC)c4)n3c2)c1`, the EC50 is > 25 µM. In the case of `COc1ccc(-c2nnc3ccc(-c4cccc(OC(C)C)c4)cn23)cc1F` it was 25 µM; in that of `COc1cccc(-c2nnc3ccc(-c4cccc(OC(C)C)c4)cn23)c1`, > 25 µM.
